p97 ATPase inh: inhibitors of human p97 ATPase. 0.42% of 220,000 active. inhibition, % at 8 µM. recombinant p97 ATPase, Kinase-Glo ATP luminescence, 3 h; in the data active = inhibition above about 15%
Target sequence (P55072 whole entry, looked up): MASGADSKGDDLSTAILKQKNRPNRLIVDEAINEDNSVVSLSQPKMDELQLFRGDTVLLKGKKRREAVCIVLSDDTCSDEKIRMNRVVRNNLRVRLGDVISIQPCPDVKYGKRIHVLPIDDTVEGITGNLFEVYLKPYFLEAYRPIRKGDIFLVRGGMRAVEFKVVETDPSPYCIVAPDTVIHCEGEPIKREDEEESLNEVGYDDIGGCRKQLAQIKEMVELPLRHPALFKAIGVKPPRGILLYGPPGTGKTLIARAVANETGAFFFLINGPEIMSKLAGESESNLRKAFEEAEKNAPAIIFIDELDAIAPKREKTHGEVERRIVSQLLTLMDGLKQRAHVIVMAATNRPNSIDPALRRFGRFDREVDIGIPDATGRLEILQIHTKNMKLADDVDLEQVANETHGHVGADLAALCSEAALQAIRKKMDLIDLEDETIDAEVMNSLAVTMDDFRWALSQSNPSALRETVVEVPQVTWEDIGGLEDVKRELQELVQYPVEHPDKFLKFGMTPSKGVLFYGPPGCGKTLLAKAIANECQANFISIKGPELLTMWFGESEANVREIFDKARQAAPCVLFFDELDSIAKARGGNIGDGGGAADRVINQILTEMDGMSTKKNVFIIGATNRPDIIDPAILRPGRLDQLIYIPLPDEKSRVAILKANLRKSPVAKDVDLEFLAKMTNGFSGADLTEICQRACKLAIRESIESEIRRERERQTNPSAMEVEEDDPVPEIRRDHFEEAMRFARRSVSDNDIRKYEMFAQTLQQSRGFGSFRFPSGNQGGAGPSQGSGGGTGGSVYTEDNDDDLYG
PKD1 inh: inhibitors of human PKD1 kinase. 0.056% of 200,000 active. PKD1 kinase fluorescence polarization assay. AID 797. inhibition, % (concentration not given with the values); in the data active = inhibition above about 50%
ROMK mod: modulators of human ROMK potassium channel | 2% of 130,000 active | Tet-inducible ROMK, thallium flux fluorescence; actives lie on both sides | P48048 | B-score at 10 µM | AID 1918;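 active = signal ratio slope over the read window, or its plate-corrected B-score, at least 3 SD from the plate mean, either direction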;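 also: B-score of the F/F0 ratio slope over 7 to 12 s after thallium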
KCC2 mod: KCC2 (human) Cl- transport modulation; KCC2 cells, thallium flux FluoZin-2 fluorescence; B-score of Tl+ flux slope (higher = more flux/activation; lower = inhibition) at 10 µM; 2.2% of 190,000 active; AID 1456;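 active = thallium flux slope and its plate-corrected score both differing from the plate sample mean at a set confidence after two filtering rounds, in either direction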;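 also: slope of fluorescence scaled to starting intensity during 10 to 20 s after thallium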
Redox H2O2 prof: compounds producing H2O2 with reducing agent – biochemical, NIH compound library profiling, artefact control for MLSCN library redox annotation, primary screen. 0.03% of 200,000 active. DTT-dependent redox cycling H2O2, phenol red/HRP absorbance; 100% = 100 µM peroxide control, 0% = buffer. activation, % at 10 µM. AID 878;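 active = activation of at least 50% relative to the plate's high and low controls in the primary single-dose screen; inactive = activation below 50%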;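 also: compound incubated with DTT at 0.8 mM final as the reducing agent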
Mdm2 ligase inh: Mdm2 E3 ligase (human) inhibition | Q00987 | signal enhancement, % at 5 µM | AID 1230 | 0.11% of 210,000 active | cell-based MDM2 ubiquitination luciferase reporter, 2 h; 0 = plate control, 100 = twice control, blank-subtracted;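 active = signal enhancement of 30% or more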;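 also: luminescence tracks abundance of the self-degrading MDM2-luciferase fusion protein; higher signal means inhibition of MDM2 E3 ligase activity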
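Material: Stable MDM2–luciferase fusion reporter cells | Amount: 2000 cells seeded into each well | Dosing: One concentration, 5 µM, with 0.2% DMSO | Incubation: 4 h cell settling then 2 h compound exposure, 37 °C | Measured by: Luciferase luminescence | Read-out basis: % enhancement relative to plate controls after blank subtraction | Benchmarks: Control and blank well means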
KCC2 sec1: confirmation of human KCC2 transport modulators. shares compounds with KCC2 mod. HEK293-KCC2, thallium flux, FluoZin2 fluorescence; active compounds read high. normalised thallium flux (F/F0 slope) at 10 µM. 15% of 3,700 active;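 active = thallium flux slope above the same plate's solvent-only control mean plus 3 SD; inconclusive = the two replicate wells disagree; inactive = no significant difference from solvent-only control wells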
KCC2 bumet counter: thallium flux persisting under bumetanide in KCC2 cells, counter-screen secondary assay; shares compounds with KCC2 mod; HEK293-KCC2 + bumetanide/ouabain, thallium flux FluoZin2; active compounds read high; normalized thallium flux at 10 µM; 49% of 3,700 active;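 active = thallium entry rate above the same plate's blocked-transporter control wells by more than 3 SD; inconclusive = the two repeat wells disagree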;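 also: raw slope of fluorescence over initial fluorescence between 10 and 20 s after thallium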
KCC2 sec2: confirmation of human KCC2 transport modulators. shares compounds with KCC2 mod. HEK293-KCC2, thallium flux FluoZin2 fluorescence; actives lie on both sides; F/F0 rise rate, 10–20 s post-thallium. 23% of 3,700 active. normalized thallium flux at 10 µM. AID 1715;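 active = thallium flux slope more than 3 SD above or below the plate's solvent-only control mean, mostly below; inconclusive = the two repeat wells disagreed; inactive = no significant shift from solvent-only controls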
HEK counter1: counter-screen for KCC2 modulators: effect in parental HEK293 cells; 46% of 3,700 active; shares compounds with KCC2 mod; thallium flux rate (normalised fluorescence) at 10 µM; thallium flux FluoZin2, ouabain; baseline-ratio fluorescence slope, 10–20 s after thallium;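 active = thallium flux rate significantly above the same plate's solvent-only control wells, beyond their mean plus 3 SD; inconclusive = the two replicate wells gave conflicting results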
KCC2 retest ouab: KCC2 (human) modulation, ouabain retest; shares compounds with KCC2 mod; HEK293-KCC2, thallium flux FluoZin2 fluorescence; bidirectional: low = inhibitor, high = activator; raw Tl+ flux slope (below DMSO = inhibition, above = activation) at 10 µM; 48% of 3,700 active; AID 1717;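 active = thallium flux slope beyond 3 SD from same-plate DMSO control mean in most replicates, usually higher, sometimes lower; inconclusive = repeat tests gave conflicting results; inactive = no significant difference from controls in most replicates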;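 also: slope of initial-normalized fluorescence between seconds 10 and 20 after thallium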
HEK293 Tl flux2: parental HEK flux effect, counter-screen 2 | shares compounds with KCC2 mod | HEK293 parental, thallium flux FluoZin-2 fluorescence slope | thallium flux slope at 10 µM | 33% of 3,700 active;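 active = thallium flux slope above the same plate's solvent-control mean plus 3 SD in both duplicate wells; inconclusive = duplicate wells that disagreed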;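 also: run without ouabain in cells lacking the KCC2 cotransporter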
A number is an active result. Only some compounds are listed: those with a hit (about 3.4% of all), similar ones and a draw of the others.

For Fc1ccc(CSc2nncn2NC/C=C/c2ccccc2)cc1 the results were p97 ATPase inh inactive, PKD1 inh inactive, Redox H2O2 prof inactive, Mdm2 ligase inh inactive, KCC2 sec1 inactive, KCC2 bumet counter inactive, KCC2 sec2 inconclusive, HEK counter1 inactive, KCC2 retest ouab inconclusive and HEK293 Tl flux2 inactive.
Screening CC1CCN(S(=O)(=O)c2ccccc2[N+](=O)[O-])CC1 returned p97 ATPase inh inactive, PKD1 inh inactive, ROMK mod inactive, KCC2 mod inactive, Redox H2O2 prof inactive and Mdm2 ligase inh inactive.
For C[C@]12CC[C@@H]3c4ccc(O)cc4[C@@H](O)C[C@H]3[C@@H]1CC[C@@H]2O the results were p97 ATPase inh inactive, PKD1 inh inactive, KCC2 mod inactive and Redox H2O2 prof inactive.
For O=C(O)c1cc([N+](=O)[O-])ccc1N1CCCCC1 the results were p97 ATPase inh inactive, PKD1 inh inactive, ROMK mod inactive, KCC2 mod inactive, Redox H2O2 prof inactive and Mdm2 ligase inh inactive.
`CCn1c(SCC(=O)Nc2cc(OC)c(OC)c(OC)c2)nnc1-c1cccs1` gave p97 ATPase inh inactive, PKD1 inh inactive, Redox H2O2 prof inactive and Mdm2 ligase inh inactive.
`CCC(=O)Nc1nc(-c2ccccc2)ns1` gave p97 ATPase inh inactive, PKD1 inh inactive, ROMK mod inactive, KCC2 mod 2.5, Redox H2O2 prof inactive, Mdm2 ligase inh inactive, KCC2 sec1 inactive, KCC2 bumet counter inactive, KCC2 sec2 inactive, HEK counter1 inactive, KCC2 retest ouab inactive and HEK293 Tl flux2 inactive.
Screening C=CCNC(=S)Nc1sc2c(c1C(=O)OCC)CCN(C(=O)OCC)C2 returned p97 ATPase inh inactive, PKD1 inh inactive, ROMK mod inactive, KCC2 mod inactive, Redox H2O2 prof inactive and Mdm2 ligase inh inactive.
Screening O=C(CSc1ncnc2sc3c(c12)CCCC3)c1ccco1 returned p97 ATPase inh inactive, PKD1 inh inactive, ROMK mod inactive, KCC2 mod 19, Redox H2O2 prof inactive, Mdm2 ligase inh inactive, KCC2 sec1 inconclusive, KCC2 bumet counter 0.095, KCC2 sec2 inactive, HEK counter1 inconclusive, KCC2 retest ouab 0.055 and HEK293 Tl flux2 inconclusive.
For N#CCSc1ncnc2sc3c(c12)CCC3 the results were p97 ATPase inh inactive, PKD1 inh inactive, KCC2 mod inactive, Redox H2O2 prof inactive and Mdm2 ligase inh inactive.
O=C(Oc1cc(-c2ccccc2)no1)c1ccc(Cl)cc1 was read as p97 ATPase inh inactive, PKD1 inh inactive, ROMK mod inactive, KCC2 mod -5.5, Redox H2O2 prof inactive, Mdm2 ligase inh inactive, KCC2 sec1 inactive, KCC2 bumet counter inactive, KCC2 sec2 inactive, HEK counter1 inactive, KCC2 retest ouab inactive and HEK293 Tl flux2 inactive.
For CC(C)c1nc2sc3c(=O)[nH]c(=S)[nH]c3c2c2c1CCCC2 the results were p97 ATPase inh inactive, KCC2 mod inactive and Mdm2 ligase inh inactive.
`Cc1cccc(-n2c(=S)[nH]c3sc4c(c3c2=O)CCc2ccccc2-4)c1` gave p97 ATPase inh inactive, PKD1 inh inactive, ROMK mod inactive, KCC2 mod 21.4, Redox H2O2 prof inactive, Mdm2 ligase inh inactive, KCC2 sec1 0.0197, KCC2 bumet counter 0.0463, KCC2 sec2 inactive, HEK counter1 0.0399, KCC2 retest ouab 0.0433 and HEK293 Tl flux2 0.0175.
`CCOC(=O)C1=NN(C(=O)COc2ccccc2)C(O)(c2ccc(Cl)cc2)C1` (centres undefined) gave p97 ATPase inh inactive, PKD1 inh inactive, ROMK mod inactive, KCC2 mod 6.7, Redox H2O2 prof inactive, Mdm2 ligase inh inactive, KCC2 sec1 0.012, KCC2 bumet counter 0.029, KCC2 sec2 inactive, HEK counter1 0.013, KCC2 retest ouab inactive and HEK293 Tl flux2 inconclusive.
Screening O=C(NC(=S)Nc1ccccc1N1CCOCC1)c1ccc(-c2ccccc2F)o1 returned p97 ATPase inh inactive, KCC2 mod 15, Mdm2 ligase inh inactive, KCC2 sec1 inactive, KCC2 bumet counter 0.028, KCC2 sec2 inactive, HEK counter1 0.034, KCC2 retest ouab 0.031 and HEK293 Tl flux2 inactive.
Screening CN1CCN(c2nc(-c3ccco3)cc(C(F)(F)F)n2)CC1 returned p97 ATPase inh inactive, PKD1 inh inactive, Redox H2O2 prof inactive and Mdm2 ligase inh inactive.
For COc1ccc(NS(=O)(=O)c2ccc(NC(=S)NC(=O)c3cccc(F)c3)cc2)nn1 the results were p97 ATPase inh inactive, PKD1 inh inactive, ROMK mod inactive, KCC2 mod inactive, Redox H2O2 prof inactive and Mdm2 ligase inh inactive.
For COc1ccccc1COn1c(=O)c(-c2ccco2)[n+]([O-])c2ccccc21 the results were p97 ATPase inh inactive, PKD1 inh inactive, ROMK mod inactive, KCC2 mod inactive, Redox H2O2 prof inactive and Mdm2 ligase inh inactive.
`S=c1[nH]nc(-c2ccco2)n1/N=C/c1cccc(Cl)c1` gave p97 ATPase inh inactive, KCC2 mod 9.2, Mdm2 ligase inh inactive, KCC2 sec1 inactive, KCC2 bumet counter 0.014, KCC2 sec2 inactive, HEK counter1 0.012, KCC2 retest ouab 0.022 and HEK293 Tl flux2 0.016.
`Cc1ccc(O)c(NC(=S)NC(=O)c2ccccc2Cl)c1` gave p97 ATPase inh inactive, PKD1 inh inactive, ROMK mod inactive, KCC2 mod inactive, Redox H2O2 prof inactive and Mdm2 ligase inh inactive.
Screening O=C(O)c1cc([N+](=O)[O-])ccc1N1CCC(Cc2ccccc2)CC1 returned p97 ATPase inh inactive, PKD1 inh inactive, KCC2 mod -4.6, Redox H2O2 prof inactive, Mdm2 ligase inh inactive, KCC2 sec1 inactive, KCC2 bumet counter inconclusive, KCC2 sec2 inconclusive, HEK counter1 inactive, KCC2 retest ouab 0.015 and HEK293 Tl flux2 inactive.
